Where a SMILES comes first, the peptide text is derived from it.
Assays:
[1] = molecular target: Kappa-type opioid receptor (Homo sapiens, UniProt P41145); experiment: Displacement of [3H]U69593 from human kappa opioid receptor expressed in CHO-K1 cells incubated for 1 hr by 1450 microbeta scintillation counter analysis; type: cell-based
Method in brief: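 Membranes from transiently KOR-transfected CHO-K1 cells (~2 µg/well) used in SPA with 3H-U69,593 (1 nM). Competitor ranged 1 pM–10 µM in 50 mM Tris-HCl pH 7.4, 5 mM MgCl2, 0.1% BSA. Incubated 1 h at room temperature with shaking. Nonspecific binding defined with 10 µM dynorphin A. Sigmoidal dose-response fit; at least three independent experiments in triplicate.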

[2] = Metabolic stability in Wistar rat plasma assessed as half life by HPLC analysis; type: ADME, cell-free
Method in brief: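 Peptide at 1 mg/mL in sterile PBS pH 7.4 was mixed 1:1 with thawed, centrifuged Wistar rat plasma supernatant and incubated at 37°C in triplicate. Samples at 0, 1, 2, 3, 4, 6 and 24 h were quenched with acetonitrile and then 2% TFA/water, and analysed by HPLC with inline electrospray MS.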

Sequence of Kappa-type opioid receptor (P41145 whole entry): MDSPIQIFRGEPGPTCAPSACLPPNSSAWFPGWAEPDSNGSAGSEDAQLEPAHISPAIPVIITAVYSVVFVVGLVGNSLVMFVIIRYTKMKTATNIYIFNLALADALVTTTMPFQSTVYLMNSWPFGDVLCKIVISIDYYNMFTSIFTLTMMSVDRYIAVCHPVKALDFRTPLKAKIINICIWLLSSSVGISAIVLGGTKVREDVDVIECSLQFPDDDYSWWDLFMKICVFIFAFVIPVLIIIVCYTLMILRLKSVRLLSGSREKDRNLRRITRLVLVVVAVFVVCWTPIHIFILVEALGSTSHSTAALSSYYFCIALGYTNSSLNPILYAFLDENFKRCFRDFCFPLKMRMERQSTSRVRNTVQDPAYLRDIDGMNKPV

SMILES	Ki [1]	half-life [2]
N=C(N)NCCC[C@@H](NC(=O)c1cnc2ccccc2c1)C(=O)N[C@H](CCCNC(=N)N)C(=O)N[C@@H](CCC(N)=O)C(=O)N[C@@H](CC1CCCCC1)C(=O)N[C@H]1CSSC[C@@H](C(N)=O)NC1=O	0.71 nM	0.75 h
N=C(N)NCCC[C@@H](NC(=O)[C@@H](CCCNC(=N)N)NC(=O)[C@@H]1CCCN1C(=O)c1ccc(Cl)cc1)C(=O)N[C@@H](CCC(N)=O)C(=O)N[C@@H](CC1CCCCC1)C(=O)N[C@H]1CSSC[C@@H](C(N)=O)NC1=O	0.13 nM	1 h
N=C(N)NCCC[C@@H](NC(=O)[C@@H]1Cc2ccccc2CN1)C(=O)N[C@H](CCCNC(=N)N)C(=O)N[C@@H](CCC(N)=O)C(=O)N[C@@H](CC1CCCCC1)C(=O)N[C@H]1C[Se][Se]C[C@@H](C(N)=O)NC1=O	2.4 nM	6 h
N=C(N)NCCC[C@H](NC(=O)[C@@H](CCCNC(=N)N)NC(=O)[C@@H](CCCNC(=N)N)NC(=O)[C@@H]1CCCN1C(=O)c1ccccc1)C(=O)N[C@@H](CC1CCCCC1)C(=O)N[C@H]1CSSC[C@@H](C(N)=O)NC1=O	0.23 nM	12 h
COc1ccc(C(=O)N2CCC[C@H]2C(=O)N[C@H](CCCNC(=N)N)C(=O)N[C@H](CCCNC(=N)N)C(=O)N[C@@H](CCC(N)=O)C(=O)N[C@@H](CS)C(=O)N[C@@H](CC2CCCCC2)C(=O)N[C@H]2CSSC[C@@H](C(N)=O)NC2=O)cc1	0.59 nM	2 h
N=C(N)NCCC[C@@H](NC(=O)[C@H]1NCCc2ccccc21)C(=O)N[C@H](CCCNC(=N)N)C(=O)N[C@@H](CCC(N)=O)C(=O)N[C@@H](CC1CCCCC1)C(=O)N[C@H]1CSSC[C@@H](C(N)=O)NC1=O	1.18 nM	0.75 h
N=C(N)NCCC[C@H](NC(=O)[C@@H](CCCNC(=N)N)NC(=O)[C@@H]1CCC(=O)N1)C(=O)N[C@@H](CCC(N)=O)C(=O)N[C@@H](CC1CCCCC1)C(=O)N[C@H]1CSSC[C@@H](C(N)=O)NC1=O	13 nM	1.5 h
N=C(N)NCCC[C@@H](NC(=O)[C@@H]1Cc2ccccc2CN1)C(=O)N[C@H](CCCNC(=N)N)C(=O)N[C@@H](CCC(N)=O)C(=O)N[C@@H](CC1CCCCC1)C(=O)N[C@H]1CSSC[C@@H](C(N)=O)NC1=O	0.91 nM	0.75 h
N=C(N)NCCC[C@@H](NC(=O)[C@@H](CCCNC(=N)N)NC(=O)[C@@H]1CCCN1C(=O)c1ccccc1)C(=O)NCC(=O)N[C@@H](CC1CCCCC1)C(=O)N[C@H]1CSSC[C@@H](C(N)=O)NC1=O	0.16 nM	1 h
N=C(N)NCCC[C@H](NC(=O)[C@H](CCCNC(=N)N)NC(=O)[C@@H]1CSSC[C@H](NC(=O)[C@@H](N)CC(N)=O)C(=O)N1)C(=O)N[C@@H](CCC(N)=O)C(=O)N[C@@H](Cc1cccc2ccccc12)C(=O)N[C@H]1CSSC[C@@H](C(N)=O)NC1=O (HELM PEPTIDE1{N.C.C.R.R.Q.[O=C([C@H](Cc1cccc2ccccc12)N[*:1])[*:2]].C.C.[am]}$PEPTIDE1,PEPTIDE1,2:R3-3:R3|PEPTIDE1,PEPTIDE1,8:R3-9:R3$$$V2.0)	2.9 nM	< 0.25 h
N=C(N)NCCC[C@@H](NC(=O)[C@@H](CCCNC(=N)N)NC(=O)[C@@H]1CCCN1C(=O)c1ccc(Cl)c(Cl)c1)C(=O)N[C@@H](CCC(N)=O)C(=O)N[C@@H](CS)C(=O)N[C@@H](CC1CCCCC1)C(=O)N[C@H]1CSSC[C@@H](C(N)=O)NC1=O	0.98 nM	1 h
N=C(N)NCCC[C@@H](NC(=O)[C@@H](CCCNC(=N)N)NC(=O)[C@@H]1CCCN1C(=O)c1ccc2ccccc2c1)C(=O)N[C@@H](CCC(N)=O)C(=O)N[C@@H](CC1CCCCC1)C(=O)N[C@H]1CSSC[C@@H](C(N)=O)NC1=O	0.07 nM	0.5 h
N=C(N)NCCC[C@@H](NC(=O)c1cc2ccccc2cc1N)C(=O)N[C@H](CCCNC(=N)N)C(=O)N[C@@H](CCC(N)=O)C(=O)N[C@@H](CC1CCCCC1)C(=O)N[C@H]1CSSC[C@@H](C(N)=O)NC1=O	0.64 nM	1 h

From ChEMBL document CHEMBL5252514, “Conopeptide-Derived κ-Opioid Agonists (Conorphins): Potent, Selective, and Metabolic Stable Dynorphin A Mimetics with Antinociceptive Properties” (J Med Chem, 2016)
